Test results: ChEMBL document CHEMBL4840302, “Si113-prodrugs selectively activated by plasmin against hepatocellular and ovarian carcinoma” (Eur J Med Chem, 2021)
≈ marks a conversion by molar mass, not a printed value. Each block holds one compound with its values, some of them ahead of it. Calls of active or inactive are those of the source. The calls are words filed in the database; no cut-off is given here.

Tests used:
[1] = Permeability of the compound at pH 7.4 at 500 uM incubated for 5 hrs by PAMPA based UV/LC-MS analysis; assay type: ADME; settings: read-out: permeability
Method in brief: (§1)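 Donor: compound diluted from 1 mM DMSO stock to 500 µM final in phosphate buffer (pH 7.4, 25 mM). Filter coated with 1% phosphatidylcholine in dodecane; acceptor 50% DMSO/phosphate buffer. 5 h at room temperature with gentle shaking. Donor and acceptor measured by UV/LC-MS; Papp and %MR calculated by equation. Three independent experiments.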

A2780TC [2] = assay: Antitumor activity against paclitaxel resistant human A2780TC cells xenografted in nude mouse assessed as reduction in tumor volume at 9.3 mg/kg/day, ip administered for 5 days/ week and measured every 7 days for 21 days in the presence of paclitaxel; assay type: functional, organism-based; settings: time 21.0 day
HepG2 [3] = assay: Cytotoxicity against human HepG2 cells assessed as reduction in cell viability measured after 24 hrs by MTT assay; assay type: functional, cell-based; settings: HepG2, 24 h
Method in brief: (§2)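 HepG2, Huh-7 or A2780 cells in DMEM with 10% FBS, 37 °C, 5% CO2. 2.5 × 10^4 cells seeded per well; compounds in DMSO added next day at 0.1, 1.0, 10.0 and 100.0 µM for 24, 48 or 72 h. IC50 from MTT dose-response by sigmoid fit. Means ± S.D. of three independent experiments in triplicate.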

[4] = Drug concentration in nude female mouse ovarian tissue xenografted with human A2780 cells at 9.5 mg/kg, ip administered as single dose incubated for 24 hrs followed by heparin treatment by LC-MS/MS analysis; assay type: ADME, organism-based, Female gonad; settings: in vivo
Method in brief: (§3)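 Female nude mice, xenografted subcutaneously with 2.5 × 10^6 A2780TC cells or left non-xenografted, two per group. Single i.p. dose: Si113 9.5 mg/kg in DMSO or prodrug 21 mg/kg in saline. At 24 h, heparin i.p. (5000 U/kg), then sacrifice under CO2. Plasma, tumour and organs extracted with acetonitrile/internal standard and analysed by LC-MS/MS.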

[5] = Permeability of the compound at pH 7.4 assessed as membrane retension at 500 uM incubated for 5 hrs by PAMPA based UV/LC-MS analysis; assay type: ADME; settings: pH 7.4, 5 h; method in brief: as §1
[6] = Metabolic stability in human liver microsomes assessed as parent compound remaining at 50 uM incubated for 1 hr in the presence of NADPH regenerating system by UV/LC-MS analysis; assay type: ADME, Microsome; settings: read-out: Stability
Method in brief: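 Human liver microsomes (0.2 mg/mL) with NADPH regenerating system and 50 µM compound in DMSO/phosphate buffer (pH 7.4, 25 mM), 1 h at 37 °C. Reaction quenched with acetonitrile and centrifuged; supernatant dried, taken up in methanol, and unmetabolised compound measured by UV/LC-MS. Three independent experiments.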

Huh-7 [7] = assay: Cytotoxicity against human Huh-7 cells assessed as reduction in cell viability measured after 24 hrs by MTT assay; assay type: functional, cell-based; settings: Huh-7, 24 h; method in brief: as §2
A2780 [8] = assay: Cytotoxicity against human A2780 cells assessed as reduction in cell viability measured after 24 hrs by MTT assay; assay type: functional, cell-based; settings: A2780, 24 h; method in brief: as §2
A2780 [9] = assay: Cytotoxicity against human A2780 cells assessed as reduction in cell viability measured after 48 hrs by MTT assay; assay type: functional, cell-based; settings: A2780, 48 h; method in brief: as §2
[10] = molecular target: T1, Serine/threonine-protein kinase Sgk1 (Homo sapiens) (UniProt O00141); assay: Inhibition of Sgk1 (unknown origin) at 0.6 uM using peptide substrate incubated for 30 mins in the presence of ATP by scintillation counting method relative to control
T1 sequence (whole entry): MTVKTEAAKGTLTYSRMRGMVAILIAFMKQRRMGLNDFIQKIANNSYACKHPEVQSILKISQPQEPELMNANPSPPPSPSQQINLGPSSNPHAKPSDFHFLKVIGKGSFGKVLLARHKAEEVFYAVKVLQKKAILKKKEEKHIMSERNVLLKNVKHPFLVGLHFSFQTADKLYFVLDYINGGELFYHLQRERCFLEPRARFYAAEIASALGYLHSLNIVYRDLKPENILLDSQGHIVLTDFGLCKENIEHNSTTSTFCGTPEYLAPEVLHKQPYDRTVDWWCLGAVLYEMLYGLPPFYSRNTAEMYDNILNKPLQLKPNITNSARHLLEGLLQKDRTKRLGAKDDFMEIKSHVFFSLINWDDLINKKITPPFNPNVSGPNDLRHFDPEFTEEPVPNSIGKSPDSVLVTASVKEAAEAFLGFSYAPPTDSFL

[11] = Drug concentration in nude female mouse tumor mass xenografted with human A2780 cells at 9.5 mg/kg, ip administered as single dose incubated for 24 hrs followed by heparin treatment by LC-MS/MS analysis; assay type: ADME, organism-based, Neoplasm; settings: in vivo; method in brief: as §3
A2780 [12] = assay: Cytotoxicity against human A2780 cells assessed as reduction in cell viability measured after 72 hrs by MTT assay; assay type: functional, cell-based; settings: A2780, 72 h; method in brief: as §2
Huh-7 [13] = assay: Cytotoxicity against human Huh-7 cells assessed as reduction in cell viability measured after 72 hrs by MTT assay; assay type: functional, cell-based; settings: Huh-7, 72 h; method in brief: as §2
[14] = molecular target: T1, Serine/threonine-protein kinase Sgk1 (Homo sapiens); assay: Inhibition of Sgk1 (unknown origin) at 12.5 uM using peptide substrate incubated for 30 mins in the presence of ATP by scintillation counting method relative to control
Huh-7 [15] = assay: Cytotoxicity against human Huh-7 cells assessed as reduction in cell viability measured after 48 hrs by MTT assay; assay type: functional, cell-based; settings: Huh-7, 48 h; method in brief: as §2
[16] = Aqueous solubility of the compound at 1 mg incubated for 24 hrs under shaking condition by LC-MS/MS analysis; assay type: physicochemical; settings: water
HepG2 [17] = assay: Cytotoxicity against human HepG2 cells assessed as reduction in cell viability measured after 72 hrs by MTT assay; assay type: functional, cell-based; settings: HepG2, 72 h; method in brief: as §2
HepG2 [18] = assay: Antitumor activity against human HepG2 cells xenografted in female nude mouse assessed as reduction in tumor growth at 9.5 mg/kg, ip administered for 5 days/week and measured every 7 days for 21 days; assay type: functional, organism-based; settings: time 21.0 day, in the assay text read “administered daily” for “administered for 5 days/week”
Method in brief: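 HepG2 cells (2.5 × 10^6, in 1:1 serum-free RPMI/Matrigel) injected subcutaneously in the dorsal posterior-lateral right region of 6-week-old female nude mice. Five mice per group, randomised. Dosing i.p. five days/week, started when tumours reached 100 mm3. Si113 was given in DMSO and prodrugs in saline, dosed to equal molar amounts. Caliper volume (π/6 × a2 × b) measured every 7 days; on day 21 tumours were excised and weighed.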

A2780TC [19] = assay: Antitumor activity against paclitaxel resistant human A2780TC cells xenografted in nude mouse assessed as reduction in tumor volume at 9.3 mg/kg/day, ip administered for 5 days/ week and measured every 7 days for 21 days; assay type: functional, organism-based; settings: time 21.0 day
HepG2 [20] = assay: Cytotoxicity against human HepG2 cells assessed as reduction in cell viability measured after 48 hrs by MTT assay; assay type: functional, cell-based; settings: HepG2, 48 h; method in brief: as §2
plasmin = plasmin (Homo sapiens, UniProt P00747); assay: Stability of the compound in human plasmin solution assessed as half life at 7.5 mM measured up to 24 hrs by UV/LC-MS analysis; assay type: ADME
Chain of plasmin (P00747 97-580 limits assumed): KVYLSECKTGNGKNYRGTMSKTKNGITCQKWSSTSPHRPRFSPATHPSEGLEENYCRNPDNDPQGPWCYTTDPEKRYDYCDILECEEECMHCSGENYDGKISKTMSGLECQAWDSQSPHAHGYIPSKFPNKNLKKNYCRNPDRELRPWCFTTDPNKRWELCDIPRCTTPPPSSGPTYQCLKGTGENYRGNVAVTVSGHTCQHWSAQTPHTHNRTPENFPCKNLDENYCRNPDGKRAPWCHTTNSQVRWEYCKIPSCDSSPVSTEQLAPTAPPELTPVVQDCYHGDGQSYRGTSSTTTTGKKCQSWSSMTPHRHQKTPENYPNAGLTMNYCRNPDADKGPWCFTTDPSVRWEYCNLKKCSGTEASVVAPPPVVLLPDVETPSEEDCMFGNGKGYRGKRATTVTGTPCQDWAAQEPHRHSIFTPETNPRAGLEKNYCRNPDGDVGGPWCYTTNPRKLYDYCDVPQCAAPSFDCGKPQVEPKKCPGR
Chain of plasmin (P00747 581-810 limits assumed): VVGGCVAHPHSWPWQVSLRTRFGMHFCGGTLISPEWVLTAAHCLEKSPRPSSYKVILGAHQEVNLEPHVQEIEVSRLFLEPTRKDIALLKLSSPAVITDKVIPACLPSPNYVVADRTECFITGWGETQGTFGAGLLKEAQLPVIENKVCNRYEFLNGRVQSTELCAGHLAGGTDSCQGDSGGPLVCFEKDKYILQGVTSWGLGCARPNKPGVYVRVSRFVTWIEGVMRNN
Method in brief: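 Human plasmin mixed with Tris buffer (pH 7.4, 100 mM) and prodrug (7.5 mM DMSO stock), incubated at 37 °C. Samples taken from 0 to 24 h, quenched with cold acetonitrile and centrifuged; analysed by UV/LC-MS. t1/2 is time to 50% hydrolysis.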

[21] = Drug concentration in naive BALB/C mouse kidney at 21 mg/kg, ip administered as single dose incubated for 24 hrs followed by heparin treatment by LC-MS/MS analysis; assay type: ADME, organism-based; settings: in vivo
Method in brief: (§4)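 Healthy male BALB/c mice, 4–6 weeks old, given a single i.p. 21 mg/kg prodrug dose in saline. At 24 h, heparin i.p. (5000 U/kg), then sacrifice under CO2. Organs homogenised with acetonitrile containing internal standard, centrifuged, filtered and quantified by LC-MS/MS against calibration curves. n = 3 per time point.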

[22] = Drug concentration in naive BALB/C mouse liver at 21 mg/kg, ip administered as single dose incubated for 24 hrs followed by heparin treatment by LC-MS/MS analysis; assay type: ADME, organism-based; settings: in vivo; method in brief: as §4
[23] = Stability of the compound in human plasma assessed as half life at 3 mM measured up to 24 hrs by UV/LC-MS analysis; assay type: ADME, cell-free
[24] = Drug concentration in nude female mouse tumor mass xenografted with human A2780 cells at 21 mg/kg, ip administered as single dose incubated for 24 hrs followed by heparin treatment by LC-MS/MS analysis; assay type: ADME, organism-based, Neoplasm; settings: in vivo; method in brief: as §3
[25] = Drug concentration in nude female mouse ovarian tissue xenografted with human A2780 cells at 21 mg/kg, ip administered as single dose incubated for 24 hrs followed by heparin treatment by LC-MS/MS analysis; assay type: ADME, organism-based, Female gonad; settings: in vivo; method in brief: as §3
A2780TC [26] = assay: Antitumor activity against paclitaxel resistant human A2780TC cells xenografted in nude mouse assessed as reduction in tumor growth at 5 mg/kg/day, ip administered for 5 days/ week and measured every 7 days for 21 days; assay type: functional, organism-based; settings: time 21.0 day

Papp at 5 h, 500 µM [1]: 2.6 ×10⁻⁶ cm/s | Drug uptake [4]: 1.89 nmol/g | permeability [5]: 86.2% | remaining at 1 h, 50 µM [6]: 84% | inhibition [10]: 75% | Drug uptake [11]: 2.2 nmol/g | inhibition [14]: > 90% | solubility thermodynamic at 24 h [16]: 0.4 µg/mL (≈ 0.999 µM)
SMILES: OCCNc1nc(NCCc2ccccc2)c2cnn(/C=C/c3ccccc3)c2n1
Activity (A2780TC [2]): Active | IC50 (HepG2 [3]): 15.9 µM | IC50 (Huh-7 [7]): 2.05 µM | IC50 (A2780 [8]): 25.6 µM | IC50 (A2780 [9]): 4.56 µM | IC50 (A2780 [12]): 3.47 µM | IC50 (Huh-7 [13]): 0.58 µM | IC50 (Huh-7 [15]): 1.88 µM | IC50 (HepG2 [17]): 3.15 µM | Activity (HepG2 [18]): Active | Activity (A2780TC [19]): Active | IC50 (HepG2 [20]): 8.29 µM

half-life at 7500 µM (plasmin): 3.1 h | Papp at 5 h, 500 µM [1]: 0.2 ×10⁻⁶ cm/s | Drug uptake [21]: 3.01 nmol/g | Drug uptake [22]: 11.05 nmol/g | solubility thermodynamic at 24 h [16]: > 1000 µg/mL | half-life [23]: 4.6 h
SMILES: C[C@@H](N)C(=O)N[C@@H](Cc1ccccc1)C(=O)N[C@@H](CCCCN)C(=O)NCCCCC(=O)OCCNc1nc(NCCc2ccccc2)c2cnn(/C=C/c3ccccc3)c2n1.O=C(O)C(F)(F)F.O=C(O)C(F)(F)F

half-life at 7500 µM (plasmin): 1.5 h | Papp at 5 h, 500 µM [1]: 0.2 ×10⁻⁶ cm/s | Drug uptake [21]: 1.77 nmol/g | Drug uptake [22]: 0.81 nmol/g | Drug uptake [24]: 5.69 nmol/g | Drug uptake [25]: 4.11 nmol/g | solubility thermodynamic at 24 h [16]: > 1000 µg/mL | half-life [23]: 0.3 h
SMILES: C[C@@H](N)C(=O)N[C@@H](Cc1ccccc1)C(=O)N[C@@H](CCCCN)C(=O)OCCNc1nc(NCCc2ccccc2)c2cnn(/C=C/c3ccccc3)c2n1.O=C(O)C(F)(F)F.O=C(O)C(F)(F)F

SMILES: CC(=O)O[C@H]1C(=O)[C@@]2(C)[C@H]([C@H](OC(=O)c3ccccc3)[C@]3(O)C[C@H](OC(=O)[C@H](O)[C@@H](NC(=O)c4ccccc4)c4ccccc4)C(C)=C1C3(C)C)[C@]1(OC(C)=O)CO[C@@H]1C[C@@H]2O
Activity (A2780TC [26]): inactive
